Test [1] deals with T1, Sm.5HTRL (Schistosoma mansoni, UniProt A0A173FEI8).
T1 sequence (A0A173FEI8 1-547): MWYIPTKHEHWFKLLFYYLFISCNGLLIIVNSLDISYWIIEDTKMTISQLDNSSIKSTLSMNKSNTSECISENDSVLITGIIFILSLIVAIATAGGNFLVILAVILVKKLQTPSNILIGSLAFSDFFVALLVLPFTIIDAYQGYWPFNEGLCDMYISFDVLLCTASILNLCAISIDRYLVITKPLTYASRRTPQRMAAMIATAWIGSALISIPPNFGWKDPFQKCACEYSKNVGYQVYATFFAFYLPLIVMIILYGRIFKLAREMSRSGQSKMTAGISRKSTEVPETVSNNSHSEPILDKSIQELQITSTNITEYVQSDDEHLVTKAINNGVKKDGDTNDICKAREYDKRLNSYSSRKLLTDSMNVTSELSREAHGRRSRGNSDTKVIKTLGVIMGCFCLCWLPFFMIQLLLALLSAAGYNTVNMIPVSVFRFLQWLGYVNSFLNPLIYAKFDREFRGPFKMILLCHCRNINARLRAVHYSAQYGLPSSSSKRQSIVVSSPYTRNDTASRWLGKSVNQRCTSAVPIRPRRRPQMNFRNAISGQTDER
Briefly: cAMP biosensor. The test is classed as cell-based. The note with it: for IC50: read-out: IC50 Sm.5HTRL, inhibition of 5-HT (0.8 μM) evoked cAMP generation, HEK293 cells co-transfected with 22-F cAMP biosensor, IBMX 200 μM; for block of Sm.5HTRL dependent cAMP generation in vitro: Fig. 1.

In test [2] the test system is larval schistosomules. Briefly: Schistosomule mobility. The class given is cell-based, Schistosoma mansoni. As to conditions: for IC50: Schistosoma mansoni, 0.5 h, read-out: IC50 schistosomule. The essentials: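 S. mansoni PR-1 cercariae mechanically transformed, tails removed on Percoll, kept in modified Basch medium without serotonin (37 °C, 5% CO2); about 200 per 0.5 mL well. Basal movement recorded first, then 5-HT (10 μM), then rising doses of test compound added at 20x. Incubated 30 min before a 1 min video. Mobility scored as body-length deviations >20% from the mean per minute.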

For test [3], the system named is larval schistosomules. As to conditions: ref Chan et al., 2014; cited from earlier work.
The next test deals with adult S. mansoni. The test can be described thus: Adult schistosome mobility assay. The test is classed as cell-based, Schistosoma mansoni.
Test [4] has as its target T1, Sm.5HTRL. As to conditions: chemical screening data; ref Chan et al., 2016b; cited from earlier work.
The test system of test [5] is human 5-HT7 receptor (Hs.5HT7R). The note with it: ref Farrell et al., 2016; cited from earlier work.

“Also recorded” adds a separate entry of the source.

Broadly, the IC50 is the concentration that inhibits the measured activity by half. As for `CN1CCc2cccc3c2[C@H]1Cc1ccc(O)c(O)c1-3` [Apomorphine, R-(−)-apomorphine, reference compound], the values for the IC50 at Sm.5HTRL [1] and in the test on larval schistosomules [2] were 15.2 ± 3.3 µM and 24.2 ± 15.1 µM, respectively. Moreover, the “effect on schistosomule contractility” value in the test on larval schistosomules [3] is listed as “inhibits schistosomule contractility”.
Turning to `COc1cc2c(cc1O)C[C@H]1c3c(cc(O)c(OC)c3-2)CCN1C` [Boldine, (+)boldine], on Sm.5HTRL [1], the “block of Sm.5HTRL dependent cAMP generation in vitro” value was “completely blocked” and the IC50 was 1.1 ± 0.1 µM. Further, the IC50 in the test with larval schistosomules [2] is 2.5 ± 1.4 µM. Further, in the test with adult S. mansoni (female adult worms, increasing 5-HT), the “effect on 5-HT stimulated motility” value is “high doses of 5-HT were competent at restoring motility”.
Take `COc1ccc2c(c1O)-c1c3c(cc4c1[C@H](C2)N(C)CC4)OCO3` [Bulbocapnine, (+)-Bulbocapnine]: the IC50 at Sm.5HTRL [1] turned out to be 15.2 ± 2.5 µM; in the test on larval schistosomules [2] it was 76.1 ± 17.8 µM.
Regarding `CC(C)C[C@H]1C(=O)N2CCC[C@H]2[C@]2(O)O[C@](NC(=O)[C@@H]3C=C4c5cccc6[nH]c(Br)c(c56)C[C@H]4N(C)C3)(C(C)C)C(=O)N12` [bromocriptine], the “inhibition at Sm.5HTRL” value at Sm.5HTRL [4] was “potent, and long lasting inhibition”.
As for `COc1cc2c3c(c1OC)-c1ccccc1C[C@H]3N(C)CC2` [Nuciferine, (−)nuciferine], at Sm.5HTRL [1], the “block of Sm.5HTRL dependent cAMP generation in vitro” value is reported as “completely blocked” and the half-inhibitory concentration (IC50) was 0.24 ± 0.04 µM. For the same compound, in the test on larval schistosomules [2] (5-HT 10 μM plus increasing doses of aporphine, Fig. 2), the “inhibition of larval contractions / schistosomule motility” value was “particularly effective at inhibiting larval contractions”. The half-inhibitory concentration (IC50) in the test on larval schistosomules [2] turned out to be 0.62 ± 0.22 µM. Also, in the test on adult S. mansoni (female adult worms, drug 10 μM, 2 h, p < 0.01 versus p < 0.05), the “effect on basal motility” value is given as “more effective than the other ligands”. Also, the “effect on 5-HT stimulated motility” value with adult S. mansoni (male adult worms, increasing 5-HT (≤1 mM)) is listed as “no 5-HT stimulated motility even at the highest 5-HT doses; also recorded: nuciferine action not reversed by 5-HT”. In addition, in test [5], the “action at the human 5-HT7 receptor” value is “inverse agonist”.
Turning to `NCCc1c[nH]c2ccc(O)cc12` [5-HT, 5-hydroxytryptamine, reference compound], the “increase in schistosomule contractility” value in the test with larval schistosomules [2] (5-HT 10 μM versus basal movement in media lacking 5-HT) was 3–5 fold. Moreover, the “effect of 5-HT on adult worm movement” value with adult S. mansoni (control worms, Fig. 4C&D) is listed as “stimulated movement, most evident in female worms”.
`CSc1ccc2c(c1)C(N1CCN(C)CC1)Cc1ccccc1S2` (centres unmarked) [methiothepin, reference compound]: the “effect on 5-HT stimulated schistosomule contractility” value in the test with larval schistosomules [2] (5-HT 10 μM plus methiothepin 10 μM, Fig. 2A) was “reversed this effect”.

Source of the values: paper PMC5196489 (International Journal for Parasitology: Drugs and Drug …, 2016).
